Measured values from the M2OR odorant receptor database.
Positions count from the first letter of the chain named.

Columns and labels:
Details in all cases: stereoisomer not certain
OR1L3 (Homo sapiens) = molecular target: T1, OR1L3 (Homo sapiens) (UniProt Q8NH93)
T1 sequence (whole entry): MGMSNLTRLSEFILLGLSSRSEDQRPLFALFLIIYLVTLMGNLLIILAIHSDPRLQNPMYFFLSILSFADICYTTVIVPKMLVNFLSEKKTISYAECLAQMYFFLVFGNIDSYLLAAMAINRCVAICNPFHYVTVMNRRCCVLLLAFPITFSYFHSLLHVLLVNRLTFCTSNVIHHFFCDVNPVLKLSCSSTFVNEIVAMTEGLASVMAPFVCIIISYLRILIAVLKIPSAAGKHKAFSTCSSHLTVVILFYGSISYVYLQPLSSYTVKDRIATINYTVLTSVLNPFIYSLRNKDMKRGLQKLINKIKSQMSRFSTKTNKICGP
Procedure, shortened: (§1)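 Whether a receptor–molecule pair is responsive (active) rests on the original authors' judgment that its measured signal was statistically different from baseline. Pairs without that judgment are non-responsive (inactive). Sources used varied assay methods, commonly transient luciferase assays in mammalian cell lines.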

OR1L4 (Homo sapiens) = molecular target: T2, OR1L4 (Homo sapiens) (UniProt Q8NGR5)
T2 sequence (whole entry): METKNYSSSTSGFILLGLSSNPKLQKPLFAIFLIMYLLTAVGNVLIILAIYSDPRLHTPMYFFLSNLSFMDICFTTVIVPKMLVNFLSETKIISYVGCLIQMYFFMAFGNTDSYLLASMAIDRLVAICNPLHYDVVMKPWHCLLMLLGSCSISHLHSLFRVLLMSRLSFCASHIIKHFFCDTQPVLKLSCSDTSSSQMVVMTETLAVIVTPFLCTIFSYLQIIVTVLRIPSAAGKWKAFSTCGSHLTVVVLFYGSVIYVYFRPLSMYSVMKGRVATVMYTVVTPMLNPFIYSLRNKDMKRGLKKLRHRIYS
Procedure, shortened: as §1

OR1L6 (Homo sapiens) = molecular target: T3, OR1L6 (Homo sapiens) (UniProt Q8NGR2)
T3 sequence (whole entry): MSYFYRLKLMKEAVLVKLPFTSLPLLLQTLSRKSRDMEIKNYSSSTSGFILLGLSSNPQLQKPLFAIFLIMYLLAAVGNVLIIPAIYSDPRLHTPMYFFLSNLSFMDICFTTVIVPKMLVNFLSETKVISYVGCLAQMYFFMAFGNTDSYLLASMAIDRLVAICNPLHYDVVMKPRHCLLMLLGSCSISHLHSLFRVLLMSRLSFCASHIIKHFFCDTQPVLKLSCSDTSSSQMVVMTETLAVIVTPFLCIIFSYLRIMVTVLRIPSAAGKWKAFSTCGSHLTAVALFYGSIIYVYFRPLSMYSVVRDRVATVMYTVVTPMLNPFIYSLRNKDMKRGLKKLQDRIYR
Procedure, shortened: as §1

OR1L8 (Homo sapiens) = molecular target: T4, OR1L8 (Homo sapiens) (UniProt Q8NGR8)
T4 sequence (whole entry): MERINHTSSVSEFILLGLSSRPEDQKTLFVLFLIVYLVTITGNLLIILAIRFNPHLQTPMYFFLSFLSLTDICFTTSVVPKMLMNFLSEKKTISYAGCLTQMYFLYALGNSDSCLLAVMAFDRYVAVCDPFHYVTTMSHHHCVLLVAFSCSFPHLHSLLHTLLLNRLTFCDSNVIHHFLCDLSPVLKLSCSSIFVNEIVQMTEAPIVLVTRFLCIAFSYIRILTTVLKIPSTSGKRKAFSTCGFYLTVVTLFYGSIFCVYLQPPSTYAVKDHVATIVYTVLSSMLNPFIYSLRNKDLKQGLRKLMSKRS
Procedure, shortened: as §1

OR1M1 (Homo sapiens) = molecular target: T5, OR1M1 (Homo sapiens) (UniProt Q8NGA1)
T5 sequence (whole entry): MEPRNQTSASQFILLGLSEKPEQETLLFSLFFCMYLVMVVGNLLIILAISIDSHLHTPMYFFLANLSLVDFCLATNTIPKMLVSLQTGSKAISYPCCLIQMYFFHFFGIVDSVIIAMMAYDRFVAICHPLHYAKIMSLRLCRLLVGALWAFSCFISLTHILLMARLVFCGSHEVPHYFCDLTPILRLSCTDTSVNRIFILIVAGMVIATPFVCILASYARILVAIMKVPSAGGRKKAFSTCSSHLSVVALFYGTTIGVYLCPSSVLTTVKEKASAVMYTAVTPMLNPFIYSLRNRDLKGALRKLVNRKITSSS
Procedure, shortened: as §1

OR1N1 (Homo sapiens) = molecular target: T6, OR1N1 (Homo sapiens) (UniProt Q8NGS0)
T6 sequence (whole entry): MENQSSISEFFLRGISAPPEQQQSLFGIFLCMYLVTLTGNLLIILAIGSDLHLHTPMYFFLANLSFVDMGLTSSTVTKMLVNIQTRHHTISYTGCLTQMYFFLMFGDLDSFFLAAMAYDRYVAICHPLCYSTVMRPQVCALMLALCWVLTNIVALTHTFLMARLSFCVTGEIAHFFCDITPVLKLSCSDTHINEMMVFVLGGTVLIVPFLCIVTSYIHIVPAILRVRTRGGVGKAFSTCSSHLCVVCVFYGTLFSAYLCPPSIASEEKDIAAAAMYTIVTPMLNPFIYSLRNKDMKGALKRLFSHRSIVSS
Procedure, shortened: as §1

OR1L4 = tested on: T7, OR1L4
T7 sequence (whole entry): T2 sequence (whole entry) with G234R
Procedure, shortened: as §1

OR1L6 = tested on: T8, OR1L6
T8 sequence (whole entry): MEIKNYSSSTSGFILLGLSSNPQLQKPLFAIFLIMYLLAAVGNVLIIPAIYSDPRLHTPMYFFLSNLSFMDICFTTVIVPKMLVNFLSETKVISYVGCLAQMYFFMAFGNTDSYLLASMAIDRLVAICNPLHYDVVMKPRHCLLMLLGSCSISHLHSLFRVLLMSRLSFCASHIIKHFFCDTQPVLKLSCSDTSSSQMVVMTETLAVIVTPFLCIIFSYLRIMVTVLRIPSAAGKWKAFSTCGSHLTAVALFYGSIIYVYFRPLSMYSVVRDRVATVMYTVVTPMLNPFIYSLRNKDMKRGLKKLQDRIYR
Procedure, shortened: as §1

OR1L8 T27P R211P = tested on: T9, OR1L8 T27P R211P
T9 sequence (whole entry): T4 sequence (whole entry) with T27P, R211P
Procedure, shortened: as §1

OR1N2 W37R = tested on: T10, OR1N2 W37R
T10 sequence (whole entry): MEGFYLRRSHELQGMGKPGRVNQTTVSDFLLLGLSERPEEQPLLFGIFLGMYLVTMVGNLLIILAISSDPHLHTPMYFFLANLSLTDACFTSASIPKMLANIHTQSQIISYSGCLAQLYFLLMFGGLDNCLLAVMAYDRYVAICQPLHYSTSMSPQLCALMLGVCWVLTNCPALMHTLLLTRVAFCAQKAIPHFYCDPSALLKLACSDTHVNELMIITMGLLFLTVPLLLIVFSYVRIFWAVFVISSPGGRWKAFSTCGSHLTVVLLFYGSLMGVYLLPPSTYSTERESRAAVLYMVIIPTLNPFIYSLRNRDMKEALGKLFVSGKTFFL
Procedure, shortened: as §1

Measured: odorant receptor agonist call;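 further: active if original authors judged signal statistically different from baseline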

CC(CO)CS (configuration not stated)
inactive: OR1L3 (Homo sapiens) | OR1L4 (Homo sapiens) | OR1L6 (Homo sapiens) | OR1L8 (Homo sapiens) | OR1M1 (Homo sapiens) | OR1N1 (Homo sapiens)

O=C([O-])CCCCCCCC(=O)[O-].[H+].[H+]
inactive: OR1N1 (Homo sapiens)

Cc1occc(=O)c1OC(=O)C(C)C
inactive: OR1L3 (Homo sapiens)

CC1CCCCCCCCCCCCC(=O)C1 (configuration not stated)
inactive: OR1L3 (Homo sapiens) | OR1L4 (Homo sapiens) | OR1L6 (Homo sapiens) | OR1L8 (Homo sapiens) | OR1M1 (Homo sapiens) | OR1N1 (Homo sapiens)

CCC(S)C(C)CO (configuration not stated)
inactive: OR1L3 (Homo sapiens) | OR1L4 (Homo sapiens) | OR1L6 (Homo sapiens) | OR1L8 (Homo sapiens) | OR1M1 (Homo sapiens) | OR1N1 (Homo sapiens)

CCC1OC(=O)C(O)=C1C (configuration not stated)
not listed: OR1L6 (Homo sapiens)
inactive: all other assays above

CCCC(S)CCOC(C)=O (configuration not stated)
not listed: OR1L6 (Homo sapiens)
inactive: all other assays above

CC(=O)c1c(C)c([N+](=O)[O-])c(C(C)(C)C)c([N+](=O)[O-])c1C
inactive: OR1L3 (Homo sapiens) | OR1L4 (Homo sapiens) | OR1L6 (Homo sapiens) | OR1L8 (Homo sapiens) | OR1M1 (Homo sapiens) | OR1N1 (Homo sapiens)

CC1=C(O)C(=O)C(C)O1 (configuration not stated)
not listed: OR1L6 (Homo sapiens)
inactive: all other assays above

CCCCCC(S)C(C)CO (configuration not stated)
inactive: OR1L3 (Homo sapiens) | OR1L4 (Homo sapiens) | OR1L6 (Homo sapiens) | OR1L8 (Homo sapiens) | OR1M1 (Homo sapiens) | OR1N1 (Homo sapiens)

Cc1cnc(C)c(C)n1
not listed: OR1L6 (Homo sapiens)
inactive: all other assays above

CC1=C(O)C(=O)OC1C (configuration not stated)
not listed: OR1L6 (Homo sapiens)
inactive: all other assays above

CC(C)CCCC(C)(C)O
inactive: OR1L3 (Homo sapiens)

C=CC(C)(CCC=C(C)C)OC(C)=O (configuration not stated)
inactive: OR1L3 (Homo sapiens)

CCC1OC(C)=C(O)C1=O (configuration not stated)
not listed: OR1L6 (Homo sapiens)
inactive: all other assays above

CCCCCCC=CCCC=O
not listed: OR1L6
inactive: all other assays above
